# Most compounds without a hit are left out; they make up all but 9.6% or so of the library.
# MT stabilize HCS: microtubule stabilizers in HeLa cells; HeLa tubulin immunostaining HCS, 24 h; share of cells brighter than vehicle mean+2SD; % tubulin-high responders, % at 10 µM; 200,000 tested, 0.83% active;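 active = plate Z-score above 3 for both tubulin-high and condensed-nucleus cell shares, with cell loss under 80%, at 10 µM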;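 note: anti alpha tubulin signal scored within the nucleus-defined area of each cell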
# APP transl inh: APP translation inhibition | inhibition, % at 2 µM | 190,000 tested, 0.82% active | SH-SY5Y APP 5'UTR-luciferase reporter, luminescence;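 active = inhibition above a set limit, derived from the sample mean plus 3 SD, cut at about 45% in these data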
# bCat nuc transl: beta-catenin nuclear translocation modulation | AID 1665 | HeLa beta-catenin nuclear translocation, immunofluorescence imaging | nuclear translocation activity, % at 5 µM | 190,000 tested, 0.3% active;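 active = nuclear translocation activity above 50% at 5 µM, with a well cell count of 50 or more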;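 note: per-cell ratio of nuclear to cytoplasmic median beta-catenin stain intensity; plate controls were DMSO negative control for no effect and GSK-3 inhibitor IX positive control for full effect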
#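 Read-out: Nuclear/cytoplasmic beta-catenin signal ratio, % activation | Assay system: Human HeLa cell line | Times: 24 h compound exposure at 37°C, 5% CO2 | Signal: Fluorescence imaging of beta-catenin antibody stain plus DAPI | Dosing: 5 µM primary, 0.02–20 µM confirmation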
# BaF3 parental: reduces parental Ba/F3 cell viability, JAK2V617F counter-screen | 220,000 tested, 1.1% active | AID 1486 | CellTiter-Glo ATP luminescence | inhibition, % at 5.6 µM;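 active = inhibition above a per-campaign cutoff, the mean inhibition of all tested compounds plus 3 SD, cut at about 27% in these data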;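 note: 0% = DMSO wells and 100% = JAK Inhibitor I control wells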
# Lmaj promast: Leishmania major promastigote growth inhibition; Leishmania major promastigotes, resazurin fluorescence viability; inhibition, % at 10 µM; 200,000 tested, 9% active; AID 1063; in the data active = inhibition above about 50%;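 note: promastigotes grown with compound for 44 hours at 28 °C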
# Ba/F3 V617F tox: reduce viability of Ba/F3 cells dependent on JAK2V617F. inhibition, % at 5.6 µM. Ba/F3 EpoR-JAK2V617F viability, ATP luminescence. 220,000 tested, 1.1% active. AID 1446;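 active = inhibition above the campaign mean plus 3 SD over all tested compounds, cut at about 24% in these data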;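 note: cytokine-independent growth of Ba/F3 cells driven by EpoR plus mutant JAK2; 0% = DMSO-treated cells and 100% = JAK inhibitor I control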
# * hit, by the source's call; nt = not tested or not shown.
SMILES,MT stabilize HCS,APP transl inh,bCat nuc transl,BaF3 parental,Lmaj promast,Ba/F3 V617F tox
Oc1ccc2c3c1O[C@H]1c4[nH]c5ccccc5c4C[C@@]4(O)C(C2)N(CC2CC2)CC[C@]314,nt,nt,-2,-3,nt,0
O=C1/C(=C\c2ccc(Cl)cc2Cl)N2CCC1CC2,nt,nt,-2,-8,nt,0
CCn1ccnc1CN1CCCC(C(=O)c2ccc(OC)cc2OC)C1 (stereo not given),3,-6,2,3,7,1
Nc1ccccc1-[n+]1c(-c2ccccc2)cc(-c2ccccc2)cc1-c1ccccc1,nt,nt,2,52*,nt,49*
CCC(=NCc1cccnc1)c1c(O)n(C2CCCCC2)c(=O)[nH]c1=O,5,6,-1,9,14,0
CCCCCCn1c(=O)c(C(=O)Nc2nnc(C)s2)c(O)c2ccccc21,2,2,1,1,4,-1
Cn1c(=O)n(C)c2cc([N+](=O)[O-])c(N3CCNCC3)cc21,2,4,1,-3,-3,0
O=C1NC(=O)C(=Cc2cc(Cl)ccc2OCc2ccc(C(=O)O)cc2)C(=O)N1,4,-8,-1,8,94*,1
CN1CCN(C(=O)COc2ccc(Oc3ccccc3)cc2)CC1,1,4,-2,5,-7,-4
NP(=O)(Oc1ccc(Cl)cc1)Oc1ccc(Cl)cc1,1,8,0,7,9,1
COc1ccc2c(c1)CC1(CN2C)C(=O)NC(=O)N(c2ccc(C)cc2)C1=O (stereo not given),1,2,-7,4,-7,2
O=[N+]([O-])c1cccc(CN2CCN(Cc3ccc(Cl)cc3)CC2)c1,2,-16,2,8,85*,4
CC(C)(C)c1ccc(C(=O)C2CCCN(Cc3ccon3)C2)cc1 (stereo not given),1,-17,1,1,80*,-1
OC(c1cccc(Cl)c1)(c1cccc(Cl)c1)C1CN2CCC1CC2 (stereo not given),1,-5,-5,7,100*,3
CCOC(=O)c1c(-n2c(C)cc(/C=C3\C(=O)NC(=O)N(C)C3=O)c2C)sc2c1CCCC2,3,-16,-1,2,93*,2
CCN(CC)CCOC(=O)c1ccc(N=Cc2c(O)[nH]c(=O)[nH]c2=O)cc1,2,-12,-1,7,-4,0
CCC(=NCc1ccco1)c1c(O)n(C2CCCCC2)c(=O)[nH]c1=O,4,1,-1,1,60*,-1
CCCCN1C(=O)/C(=C/c2ccc(N3CCCCCC3)cc2)C(=O)NC1=S,4,-1,0,9,59*,-2
O=C(c1ccc(N2CC3CC(C2)c2cccc(=O)n2C3)c([N+](=O)[O-])c1)N1CCCC1 (stereo not given),3,-8,-1,4,-3,-4
CN1CCCC(C(=O)c2ccc(Cl)cc2)C1 (stereo not given),1,-2,1,6,45,-3
CCOc1ccc(Cl)cc1CNCCc1ccc(F)cc1,2,-17,-4,5,65*,-1
C/C(=N\Nc1ccccc1)c1c(O)n(C)c(=O)n(C)c1=O,3,-2,15,3,76*,-7
CC(Cc1ccccc1Sc1ccccc1)N(C)C (stereo not given),4,-16,0,7,100*,3
O=[P+](Cc1ccccc1)Cc1ccccc1,2,7,nt,1,-4,-3
COc1ccc(C2c3c(nc(C)[nH]c3=O)Oc3c2c(=O)oc2ccccc32)cc1 (stereo not given),nt,nt,0,1,nt,0
SMILES,MT stabilize HCS,APP transl inh,bCat nuc transl,BaF3 parental,Lmaj promast,Ba/F3 V617F tox
Cc1ccc2c(c1)C1CN(C)CCC1N2C(=O)CCCN1C(=O)c2cccc3cccc(c23)C1=O (stereo not given),nt,nt,2,3,nt,8
CCOC(C(=O)OCCC[N+](C)(CC)CC)(c1ccccc1)c1ccccc1,2,14,-1,4,5,2
CC(C)N1CCC2(CC1)NC(CO)(CO)CO2,2,-5,nt,2,-8,2
COc1ccc(Cc2nccc3cc(OC)c(OC)cc23)cc1OC,2,2,-1,27*,-4,11
Cc1cc(C)cc(N2C(=O)NC(=O)/C(=C/c3cccn3-c3ccc(Cl)cc3)C2=O)c1,6,18,-2,6,98*,0
CCOC(=O)c1c(C)n(CC(O)CN2CCOCC2)c2cc(Br)c(OC)cc12 (stereo not given),2,-13,-1,3,18,-1
CC1CC(C)CN(CC(=O)c2ccc(OC(F)F)cc2)C1 (stereo not given),3,9,-2,5,-7,-3
C=CCn1c(O)c(C(C)=Nc2ccc(NC(C)=O)cc2)c(=O)[nH]c1=O,4,-8,nt,0,0,-2
Cc1cc(C=C2C(=O)NC(=S)NC2=O)c(C)n1C1CCCC1,3,-22,4,3,63*,-1
Cc1nc2ccccc2c(=O)n1-c1cc(F)ccc1F,2,9,0,6,-3,-1
COc1ccc(CN2CC3CC(C2)c2cccc(=O)n2C3)cc1OC (stereo not given),6,4,-1,2,-3,-1
Cc1ccc(OCC(=O)N2CCN(C3CCC(c4ccccc4)CC3)CC2)cc1 (stereo not given),3,7,0,5,57*,-4
C/C(=N\N1CCCCCC1)c1c(O)n(-c2ccccc2C)c(=O)[nH]c1=O,nt,nt,1,-1,nt,2
CCCCCCOc1ccc(CN2CCN(CCO)CC2)cc1,5,-122,0,7,99*,7
CSc1ccc(C(=O)C2CCCN(Cc3cc4ccccc4[nH]3)C2)cc1 (stereo not given),2,0,0,5,88*,0
C1=C(CCNCc2ccccc2)CCCC1,3,13,-2,7,73*,3
O=C(COc1ccc(Br)cc1)N1CCN(C2CCCC2)CC1,2,-6,-3,4,93*,2
O=C1/C(=C\c2cc3c(cc2Cl)OCO3)N2CCC1CC2,4,-19,-1,5,73*,-1
CCN(CC)CCCN=C(C)c1c(O)n(C2CCCCC2)c(=O)[nH]c1=O,3,-12,0,6,93*,0
CC(Cc1ccccc1Sc1ccc(O)cc1)N(C)C (stereo not given),2,-2,-4,6,101*,0
c1ccc2c(CCNC3CCCCC3)c[nH]c2c1,4,-9,0,6,15,0
CCOC(C(=O)OCC(O)CN(CC)CC)(c1ccccc1)c1ccccc1 (stereo not given),2,-4,0,3,100*,-2
O=C1/C(=C/c2cc3c(cc2Cl)OCO3)N2CCC1CC2,3,5,0,6,92*,0
O=C(Nc1ccc(OC(=O)N2CCCCC2)cc1)N1CCOCC1,2,52*,-2,-2,7,-1
COc1ccccc1CCNC1CCC(C(C)(C)C)CC1 (stereo not given),4,-16,-2,6,100*,4
